Results from different studies.
Lines come from different studies, so protocols differ. In brackets after ≈: the same amount, converted by molar mass.

O=c1c(O[C@@H]2O[C@H](CO)[C@@H](O)[C@H](O)[C@H]2O)c(-c2ccc(O)cc2)oc2cc(O)cc(O)c12
inhibition (tubulin polymerisation, inhibitor; 10 µM): 21.2%

CC1(C)CC[C@]2(CO)CC[C@]3(C)C(=CC[C@@H]4[C@@]5(C)CC[C@@H]6O[C@H]([C@H](O)[C@@H](O)[C@H](O)[C@H](O)CO)OC[C@@]6(C)[C@@H]5CC[C@]43C)[C@@H]2C1
inhibition (Leishmania mexicana; parasite growth, resazurin; 50 µM, amastigote): 99.1%

O=C(O)CN1C(=O)/C(=C/c2ccc(-c3ccc(N(c4ccccc4)c4ccccc4)cc3)c3ccccc23)NC1=S
MBC (Staphylococcus epidermidis; microbial killing, broth dilution; ATCC12228): > 1000 µg/mL

CC1(C)CC[C@]2(NC(=O)N3CCCC3)CC[C@]3(C)C(=CC[C@@H]4[C@@]5(C)CC[C@H](O)[C@@](C)(CO)[C@@H]5CC[C@]43C)[C@@H]2C1
inhibition (Leishmania mexicana; parasite growth, resazurin; 50 µM, amastigote): 99%

O=C(O)CN1C(=O)/C(=C/c2ccc(-c3ccc(N(c4ccccc4)c4ccccc4)cc3)cc2)SC1=S
MBC (Staphylococcus epidermidis; microbial killing, broth dilution; ATCC12228): 7.8 µg/mL (≈ 14.9 µM)

O=c1cc(-c2ccc(O)c(O)c2)oc2cc(O)cc(O)c12
inhibition (tubulin polymerisation, inhibitor; 10 µM): 26.2%

O=C(O)CN1C(=O)/C(=C/c2c3ccccc3c(-c3ccc(N(c4ccccc4)c4ccccc4)cc3)c3ccccc23)NC1=S
MBC (Staphylococcus epidermidis; microbial killing, broth dilution; ATCC12228): > 1000 µg/mL

Cc1ccc(-c2nc3ccccc3s2)cc1NC(=O)c1cc([N+](=O)[O-])ccc1Cl
EC50 (Leishmania mexicana; parasite growth; J774.A1; intracellular, amastigote): > 10000 nM

O=C(/C=C/c1ccc(O)c(O)c1)O[C@@H]1C[C@](O)(C(=O)O)C[C@@H](O)[C@H]1O
inhibition (tubulin polymerisation, inhibitor; 10 µM): 30.9%

O=C(Nc1ccc(Cl)c(Cl)c1)c1cc([N+](=O)[O-])c(F)cc1Cl
EC50 (Leishmania mexicana; parasite growth; J774.A1; intracellular, amastigote): 950 nM

CO[C@H]1O[C@H]([C@@H]2OC[C@@]3(C)[C@@H]4CC[C@]5(C)[C@H](CC=C6[C@@H]7CC(C)(C)CC[C@]7(C(=O)O)CC[C@]65C)[C@@]4(C)CC[C@@H]3O2)[C@@H](O)[C@H](O)[C@H]1O
inhibition (Leishmania mexicana; parasite growth, resazurin; 50 µM, amastigote): 96.6%

COc1cc(-c2ccc(-c3ccc(C(=N)N)nc3)s2)cc(OC)c1OC
GI50 (HOP-62; cell growth or viability, SRB): 2790 nM

C[C@@H]1O[C@@H](C[C@@H]2OC[C@@]3(C)[C@@H]4CC[C@]5(C)[C@H](CC=C6[C@@H]7CC(C)(C)CC[C@]7(C(=O)O)CC[C@]65C)[C@@]4(C)CC[C@@H]3O2)[C@@H](O)[C@H](O)[C@@H]1O
inhibition (Leishmania mexicana; parasite growth, resazurin; 50 µM, amastigote): 99.2%

CC[C@H](CC[C@@H](C)[C@H]1CC[C@H]2[C@@H]3CC=C4C[C@@H](O[C@@H]5O[C@H](CO)[C@@H](O)[C@H](O)[C@H]5O)CC[C@]4(C)[C@H]3CC[C@]12C)C(C)C
inhibition (tubulin polymerisation, inhibitor; 10 µM): 14.4%

CC1(C)CC[C@]2(NC(=O)N3CCC[C@H]3CO)CC[C@]3(C)C(=CC[C@@H]4[C@@]5(C)CC[C@@H]6OC(C)(C)OC[C@@]6(C)[C@@H]5CC[C@]43C)[C@@H]2C1
inhibition (Leishmania mexicana; parasite growth, resazurin; 50 µM, amastigote): 95.8%

O=c1c(O)c(-c2ccc(O)cc2)oc2cc(O)cc(O)c12
inhibition (tubulin polymerisation, inhibitor; 10 µM): 15%
